Measured values from ChEMBL document CHEMBL3352136, “Vinylated linear P2 pyrimidinyloxyphenylglycine based inhibitors of the HCV NS3/4A protease and corresponding macrocycles” (Bioorg Med Chem, 2014).
pEC50, pKi: −log10 of the molar value. Converted amounts (≈) assume the structure as drawn.

test system: not listed separately; experiment: Apparent permeability from apical to basolateral side in human Caco2 cells; type: ADME, cell-based; conditions: Caco-2
Outline: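 Caco-2 monolayers on polycarbonate filter inserts, cells kept in 90% air/10% CO2. Compound diluted from 10 mM DMSO stock to 10 µM (final DMSO 0.1%) in FASSIF pH 7.4 on apical donor side. Receiver is HBSS pH 7.4 with 1% (w/v) BSA. Run at 37 °C with 500 rpm stirring. Receiver sampled at 15, 30 and 60 min, donor sampled at 60 min for mass balance. Membrane integrity checked afterwards, LC/MS/MS read-out, at least triplicates.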

Row | Structure (SMILES) | Papp A→B [×10⁻⁶ cm/s] | Papp [×10⁻⁶ cm/s]
1 | C=CCCCS(=O)(=O)NC(=O)c1ccccc1NC(=O)[C@@H](NC(=O)[C@@H](NC(=O)OC(C)(C)C)C(C)(C)C)c1ccc(Oc2cc(OC)nc(-c3ccccc3)n2)c(C=C)c1 | 1.7 | –
2 | C=CCCCCC[C@H](NC(=O)OC(C)(C)C)C(=O)N[C@H](C(=O)Nc1ccccc1C(=O)NS(=O)(=O)CCCC=C)c1ccc(Oc2cc(OC)nc(-c3ccccc3)n2)cc1 | 0.22 | –
3 | COc1cc(Oc2ccc(C3NC(=O)[C@H](NC(=O)OC(C)(C)C)CCCCC/C=C/CCCS(=O)(=O)NC(=O)c4ccccc4NC3=O)cc2)nc(-c2ccccc2)n1 (stereo in doubt; 29L) | – | 0.35
4 | C=CCCCS(=O)(=O)NC(=O)c1ccccc1NC(=O)[C@@H](NC(=O)[C@@H](NC(=O)OC(C)(C)C)C(C)(C)C)c1ccc(Oc2cc(OC)nc(-c3ccccc3)n2)cc1 | 0.22 | –
5 | C=CCCCS(=O)(=O)NC(=O)c1ccccc1NC(=O)[C@@H](NC(=O)OC(C)(C)C)c1ccc(Oc2cc(OC)nc(-c3ccccc3)n2)cc1 | 4 | –
6 | C=CCCCS(=O)(=O)NC(=O)c1ccccc1NC(=O)[C@@H](NC(=O)OC(C)(C)C)c1ccc(Oc2cc(OC)nc(-c3ccccc3)n2)c(C=C)c1 | 1 | –

test system: Hepatitis C virus; experiment: Antiviral activity against HCV genotype 1a; type: functional, Hepacivirus hominis; conditions: subtype 1a

Row | Structure (SMILES) | pEC50
7 | CC[C@@H]1C[C@]1(NC(=O)[C@@H]1C[C@@H]2CN1C(=O)[C@H](C(C)(C)C)NC(=O)OCC(C)(C)CCCCc1cccc3c1CN(C3)C(=O)O2)C(=O)NS(=O)(=O)C1CC1 | 8.30
8 | CCC[C@H](NC(=O)C1[C@H]2CCC[C@H]2CN1C(=O)[C@@H](NC(=O)[C@@H](NC(=O)c1cnccn1)C1CCCCC1)C(C)(C)C)C(=O)C(=O)NC1CC1 (some centres not stated) | 6.46
9 | COc1ccc2c(O[C@@H]3C[C@H]4C(=O)N[C@]5(C(=O)NS(=O)(=O)C6CC6)C[C@H]5/C=C\CCCCN(C)C(=O)[C@@H]4C3)cc(-c3nc(C(C)C)cs3)nc2c1C | 8.11

test system: not listed separately; experiment: Solubility of the compound in PBS after 2 hrs by LC-MS/MS analysis; type: physicochemical; conditions: not given
Outline: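 DMSO stock (10 mM) added to PBS to 1% final DMSO, rotated in glass vials 2 h at 37 °C. Centrifuged 10,000g for 30 min, then supernatant quantified by LC–MS/MS. Upper detection limit 100 µM.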

Row | Structure (SMILES) | solubility at 2 h [µM]
10 | C=CCCCS(=O)(=O)NC(=O)c1ccccc1NC(=O)[C@@H](NC(=O)[C@@H](NC(=O)OC(C)(C)C)C(C)(C)C)c1ccc(Oc2cc(OC)nc(-c3ccccc3)n2)c(C=C)c1 | 66 (≈ 55.5 µg/mL)
11 | C=CCCCCC[C@H](NC(=O)OC(C)(C)C)C(=O)N[C@H](C(=O)Nc1ccccc1C(=O)NS(=O)(=O)CCCC=C)c1ccc(Oc2cc(OC)nc(-c3ccccc3)n2)cc1 | 91 (≈ 77.8 µg/mL)
12 | COc1cc(Oc2ccc(C3NC(=O)[C@H](NC(=O)OC(C)(C)C)CCCCC/C=C/CCCS(=O)(=O)NC(=O)c4ccccc4NC3=O)cc2)nc(-c2ccccc2)n1 (stereo in doubt; 29L) | 51 (≈ 42.2 µg/mL)
13 | C=CCCCS(=O)(=O)NC(=O)c1ccccc1NC(=O)[C@@H](NC(=O)[C@@H](NC(=O)OC(C)(C)C)C(C)(C)C)c1ccc(Oc2cc(OC)nc(-c3ccccc3)n2)cc1 | 33 (≈ 26.9 µg/mL)
14 | C=CCCCS(=O)(=O)NC(=O)c1ccccc1NC(=O)[C@@H](NC(=O)OC(C)(C)C)c1ccc(Oc2cc(OC)nc(-c3ccccc3)n2)cc1 | 93 (≈ 65.3 µg/mL)
15 | C=CCCCS(=O)(=O)NC(=O)c1ccccc1NC(=O)[C@@H](NC(=O)OC(C)(C)C)c1ccc(Oc2cc(OC)nc(-c3ccccc3)n2)c(C=C)c1 | 101 (≈ 73.5 µg/mL)

molecular target: Hepatitis C virus serine protease, NS3/NS4A (Hepatitis C virus, UniProt D2K2A8+A3EZI9); experiment: (§1) Inhibition of HCV genotype 1a NS3/4A protease using Ac-DED(Edans)EEAbu-psi[COO]ASK(Dabcyl)-NH2 as substrate by FRET assay; parameters: species or system Hepatitis C virus subtype 1a; conditions: not given
Sequence (D2K2A8 whole entry): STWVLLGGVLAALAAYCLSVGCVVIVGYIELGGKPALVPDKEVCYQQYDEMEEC
Sequence (A3EZI9 whole entry): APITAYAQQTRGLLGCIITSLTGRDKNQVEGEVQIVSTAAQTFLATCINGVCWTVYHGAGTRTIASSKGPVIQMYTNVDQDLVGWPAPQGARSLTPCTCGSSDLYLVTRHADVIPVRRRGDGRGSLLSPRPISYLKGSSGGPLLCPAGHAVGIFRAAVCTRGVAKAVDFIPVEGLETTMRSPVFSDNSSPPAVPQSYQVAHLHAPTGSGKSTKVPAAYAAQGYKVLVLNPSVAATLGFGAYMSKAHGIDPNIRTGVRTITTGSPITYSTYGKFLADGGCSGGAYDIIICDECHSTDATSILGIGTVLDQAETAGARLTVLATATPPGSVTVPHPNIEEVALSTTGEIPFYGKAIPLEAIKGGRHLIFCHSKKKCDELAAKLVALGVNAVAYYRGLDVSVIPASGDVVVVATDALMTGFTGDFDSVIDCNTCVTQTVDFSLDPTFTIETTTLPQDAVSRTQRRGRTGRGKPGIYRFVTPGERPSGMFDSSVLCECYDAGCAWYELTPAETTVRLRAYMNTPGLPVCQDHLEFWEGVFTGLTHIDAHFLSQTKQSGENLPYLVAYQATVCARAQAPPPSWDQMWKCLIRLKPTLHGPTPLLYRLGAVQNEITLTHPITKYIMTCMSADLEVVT
Outline: (§2)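 Full-length NS3/4A (protease–helicase/NTPase, genotype 1a) measured by FRET. Buffer: 50 mM HEPES pH 7.5, 10 mM DTT, 40% glycerol, 0.1% n-octyl-β-D-glucoside, 3.3% DMSO. Ki values derived.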

Row | Structure (SMILES) | pKi
16 | COc1cc(Oc2ccc(C3NC(=O)[C@H](NC(=O)OC(C)(C)C)CCCCCCCCCCS(=O)(=O)NC(=O)c4ccccc4NC3=O)cc2)nc(-c2ccccc2)n1 (stereo in doubt; 31L) | 6.96

molecular target: Hepatitis C virus serine protease, NS3/NS4A (Hepatitis C virus, UniProt A3EZI9+D2K2A8); experiment: as §1; parameters: species or system Hepatitis C virus subtype 1a; conditions: not given; outline: as §2
Sequence (D2K2A8 whole entry): as the sequence (D2K2A8 whole entry) above
Sequence (A3EZI9 whole entry): as the sequence (A3EZI9 whole entry) above

Row | Structure (SMILES) | pKi
17 | C=CCCCS(=O)(=O)NC(=O)c1ccccc1NC(=O)[C@H](NC(=O)[C@@H](NC(=O)OC(C)(C)C)C(C)(C)C)c1ccc(Oc2cc(OC)nc(-c3ccccc3)n2)c(C=C)c1 | 7.48
18 | CC[C@@H]1C[C@]1(NC(=O)[C@@H]1C[C@@H]2CN1C(=O)[C@H](C(C)(C)C)NC(=O)OCC(C)(C)CCCCc1cccc3c1CN(C3)C(=O)O2)C(=O)NS(=O)(=O)C1CC1 | 10.30
19 | CCC[C@H](NC(=O)C1[C@H]2CCC[C@H]2CN1C(=O)[C@@H](NC(=O)[C@@H](NC(=O)c1cnccn1)C1CCCCC1)C(C)(C)C)C(=O)C(=O)NC1CC1 (some centres not stated) | 7.40
20 | C=CCCCS(=O)(=O)NC(=O)c1ccccc1NC(=O)[C@@H](NC(=O)[C@@H](NC(=O)OC(C)(C)C)C(C)(C)C)c1ccc(Oc2cc(OC)nc(-c3ccccc3)n2)c(C=C)c1 | 7.59
21 | COc1cc(Oc2ccc(C3NC(=O)[C@H](NC(=O)OC(C)(C)C)CCCCCCCCCS(=O)(=O)NC(=O)c4ccccc4NC3=O)cc2)nc(-c2ccccc2)n1 (some centres not stated) | 6.89
22 | C=CCCCCC[C@H](NC(=O)OC(C)(C)C)C(=O)N[C@H](C(=O)Nc1ccccc1C(=O)NS(=O)(=O)CCCC=C)c1ccc(Oc2cc(OC)nc(-c3ccccc3)n2)cc1 | 6.64
23 | CC(C)(C)NC(=O)N[C@H](C(=O)N1C[C@H]2[C@@H]([C@H]1C(=O)NC(CC1CCC1)C(=O)C(N)=O)C2(C)C)C(C)(C)C (some centres not stated) [BOCEPREVIR] | 7.85
24 | CC(C)(C)OC(=O)N[C@H](C(=O)N[C@@H]1C(=O)Nc2ccccc2C(=O)NS(=O)(=O)CCC/C=C/c2cc(nc(-c3ccccc3)n2)Oc2ccc1cc2)C(C)(C)C | 6.18
25 | C=CCCCS(=O)(=O)NC(=O)c1ccccc1NC(=O)[C@H]1NC(=O)[C@H](C(C)(C)C)NC(=O)OCC/C=C/c2cc(nc(-c3ccccc3)n2)Oc2ccc1cc2 | 6.41
26 | COc1cc(Oc2ccc(C3NC(=O)[C@H](NC(=O)OC(C)(C)C)CCCCC/C=C/CCCS(=O)(=O)NC(=O)c4ccccc4NC3=O)cc2)nc(-c2ccccc2)n1 (stereo in doubt; 29L) | 6.96
27 | C=CCCCS(=O)(=O)NC(=O)c1ccccc1NC(=O)[C@@H](NC(=O)[C@@H](NC(=O)OC(C)(C)C)C(C)(C)C)c1ccc(Oc2cc(OC)nc(-c3ccccc3)n2)cc1 | 7.02
28 | C=CCCCS(=O)(=O)NC(=O)c1ccccc1NC(=O)[C@@H](NC(=O)OC(C)(C)C)c1ccc(Oc2cc(OC)nc(-c3ccccc3)n2)cc1 | 6.22
29 | C=CCCCS(=O)(=O)NC(=O)c1ccccc1NC(=O)[C@@H](NC(=O)OC(C)(C)C)c1ccc(Oc2cc(OC)nc(-c3ccccc3)n2)c(C=C)c1 | 6.72
30 | COc1ccc2c(O[C@@H]3C[C@H]4C(=O)N[C@]5(C(=O)NS(=O)(=O)C6CC6)C[C@H]5/C=C\CCCCN(C)C(=O)[C@@H]4C3)cc(-c3nc(C(C)C)cs3)nc2c1C | 9.44

test system: not listed separately; experiment: Intrinsic clearance in human liver microsomes preincubated for 5 mins by LC/MS/MS analysis; type: ADME; conditions: liver microsomes
Outline: (§3)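 Compound at 1 µM preincubated 5 min at 37 °C with pooled human liver microsomes (0.5 mg/mL) in 0.1 M potassium phosphate pH 7.4. Reaction started with NADPH (1 mM final) and stopped at 0, 5, 15 and 40 min with ice-cold acetonitrile containing internal standard. LC/MS/MS read-out. ln(% remaining) regressed linearly on time; t1/2 and Clint derived assuming first-order kinetics. Dextromethorphan (3 µM) and midazolam (5 µM) served as CYP2D6/CYP3A4 controls.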

Row | Structure (SMILES) | microsomal CLint [µL/min/mg]
31 | C=CCCCS(=O)(=O)NC(=O)c1ccccc1NC(=O)[C@@H](NC(=O)[C@@H](NC(=O)OC(C)(C)C)C(C)(C)C)c1ccc(Oc2cc(OC)nc(-c3ccccc3)n2)c(C=C)c1 | 17
32 | C=CCCCCC[C@H](NC(=O)OC(C)(C)C)C(=O)N[C@H](C(=O)Nc1ccccc1C(=O)NS(=O)(=O)CCCC=C)c1ccc(Oc2cc(OC)nc(-c3ccccc3)n2)cc1 | 60
33 | COc1cc(Oc2ccc(C3NC(=O)[C@H](NC(=O)OC(C)(C)C)CCCCC/C=C/CCCS(=O)(=O)NC(=O)c4ccccc4NC3=O)cc2)nc(-c2ccccc2)n1 (stereo in doubt; 29L) | 87
34 | C=CCCCS(=O)(=O)NC(=O)c1ccccc1NC(=O)[C@@H](NC(=O)[C@@H](NC(=O)OC(C)(C)C)C(C)(C)C)c1ccc(Oc2cc(OC)nc(-c3ccccc3)n2)cc1 | 64
35 | C=CCCCS(=O)(=O)NC(=O)c1ccccc1NC(=O)[C@@H](NC(=O)OC(C)(C)C)c1ccc(Oc2cc(OC)nc(-c3ccccc3)n2)cc1 | 86

test system: Hepatitis C virus; experiment: Antiviral activity against HCV genotype 1b infected in human Huh-7 cells by firefly luciferase assay; type: functional, cell-based, Hepacivirus hominis; conditions: not given
Outline: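 Huh-7 cells carrying a subgenomic HCV genotype 1b replicon with firefly luciferase reporter; EC50 derived from luciferase signal.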

Row | Structure (SMILES) | pEC50
36 | C=CCCCS(=O)(=O)NC(=O)c1ccccc1NC(=O)[C@H](NC(=O)[C@@H](NC(=O)OC(C)(C)C)C(C)(C)C)c1ccc(Oc2cc(OC)nc(-c3ccccc3)n2)c(C=C)c1 | < 5.00
37 | C=CCCCS(=O)(=O)NC(=O)c1ccccc1NC(=O)[C@@H](NC(=O)[C@@H](NC(=O)OC(C)(C)C)C(C)(C)C)c1ccc(Oc2cc(OC)nc(-c3ccccc3)n2)c(C=C)c1 | < 5.00

test system: not listed separately; experiment: Half life in human liver microsomes preincubated for 5 mins by LC/MS/MS analysis; type: ADME; conditions: liver microsomes; outline: as §3

Row | Structure (SMILES) | half-life [min]
38 | C=CCCCS(=O)(=O)NC(=O)c1ccccc1NC(=O)[C@@H](NC(=O)[C@@H](NC(=O)OC(C)(C)C)C(C)(C)C)c1ccc(Oc2cc(OC)nc(-c3ccccc3)n2)c(C=C)c1 | 83
39 | C=CCCCCC[C@H](NC(=O)OC(C)(C)C)C(=O)N[C@H](C(=O)Nc1ccccc1C(=O)NS(=O)(=O)CCCC=C)c1ccc(Oc2cc(OC)nc(-c3ccccc3)n2)cc1 | 23
40 | COc1cc(Oc2ccc(C3NC(=O)[C@H](NC(=O)OC(C)(C)C)CCCCC/C=C/CCCS(=O)(=O)NC(=O)c4ccccc4NC3=O)cc2)nc(-c2ccccc2)n1 (stereo in doubt; 29L) | 16
41 | C=CCCCS(=O)(=O)NC(=O)c1ccccc1NC(=O)[C@@H](NC(=O)[C@@H](NC(=O)OC(C)(C)C)C(C)(C)C)c1ccc(Oc2cc(OC)nc(-c3ccccc3)n2)cc1 | 22
42 | C=CCCCS(=O)(=O)NC(=O)c1ccccc1NC(=O)[C@@H](NC(=O)OC(C)(C)C)c1ccc(Oc2cc(OC)nc(-c3ccccc3)n2)cc1 | 16
